Test results reported in paper PMC10935467 (Acta Pharmaceutica Sinica. B, 2023).
Where a SMILES comes first, the peptide text is derived from it. Where no end group is shown, it is not given here. [ ]: non-standard residue; d: D form.

Experiments:
mouse LAG-3/FGL1 = biological target: T1, mouse LAG-3/FGL1 (Mus musculus, UniProt Q61790); experiment: Blocking assay of mLAG-3/mFGL1 interaction on CHO-K1-mLAG-3 cells; type: binding
T1 sequence (Q61790 24-521): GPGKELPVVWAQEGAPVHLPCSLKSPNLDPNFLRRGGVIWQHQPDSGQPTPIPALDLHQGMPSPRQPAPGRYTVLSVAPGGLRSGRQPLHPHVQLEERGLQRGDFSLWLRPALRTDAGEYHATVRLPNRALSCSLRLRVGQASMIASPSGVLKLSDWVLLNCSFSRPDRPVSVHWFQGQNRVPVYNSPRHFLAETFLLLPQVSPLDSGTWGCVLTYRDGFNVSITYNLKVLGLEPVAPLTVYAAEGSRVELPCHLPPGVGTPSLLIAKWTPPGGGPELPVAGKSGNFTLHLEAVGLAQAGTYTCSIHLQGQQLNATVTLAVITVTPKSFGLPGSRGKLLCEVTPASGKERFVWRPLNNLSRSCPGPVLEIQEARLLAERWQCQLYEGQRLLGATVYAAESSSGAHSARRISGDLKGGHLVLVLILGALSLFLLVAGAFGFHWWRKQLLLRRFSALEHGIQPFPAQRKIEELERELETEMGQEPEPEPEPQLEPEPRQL
How it was run: (§1)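 Cells stably expressing human (CHO-K1-hLAG-3) or mouse (CHO-K1-mLAG-3) LAG-3 are pre-incubated with test peptide at graded concentrations for 30 min at 4 °C. Recombinant FGL1-Fc of the matching species is then added for 30 min at 4 °C, followed by PE anti-human IgG1 (anti-Fc). MFI is read by flow cytometry. Blocking % = (MFI no-peptide control − MFI peptide)/MFI no-peptide control × 100. Cells given only anti-Fc-PE serve as background. IC50 is taken from dose–response curves.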

mouse LAG-3-His protein = biological target: T2, mouse LAG-3-His protein (Mus musculus, UniProt Q61790); experiment: MST binding affinity to mLAG-3
T2 sequence (Q61790 24-521): T1 sequence (Q61790 24-521)
How it was run: (§2)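 His-tagged LAG-3 (human or mouse) is labeled with RED-tris-NTA 2nd-generation dye. Test peptide is serially diluted in PBST (0.05% Tween-20) and mixed with an equal volume of labeled protein at room temperature for 5 min. Samples are loaded into capillaries for microscale thermophoresis, and KD is fitted from the dose–response curves.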

Human LAG-3-His protein = biological target: T3, Human LAG-3-His protein (Homo sapiens, UniProt P18627); experiment: MST binding affinity to hLAG-3
T3 sequence (P18627 23-525): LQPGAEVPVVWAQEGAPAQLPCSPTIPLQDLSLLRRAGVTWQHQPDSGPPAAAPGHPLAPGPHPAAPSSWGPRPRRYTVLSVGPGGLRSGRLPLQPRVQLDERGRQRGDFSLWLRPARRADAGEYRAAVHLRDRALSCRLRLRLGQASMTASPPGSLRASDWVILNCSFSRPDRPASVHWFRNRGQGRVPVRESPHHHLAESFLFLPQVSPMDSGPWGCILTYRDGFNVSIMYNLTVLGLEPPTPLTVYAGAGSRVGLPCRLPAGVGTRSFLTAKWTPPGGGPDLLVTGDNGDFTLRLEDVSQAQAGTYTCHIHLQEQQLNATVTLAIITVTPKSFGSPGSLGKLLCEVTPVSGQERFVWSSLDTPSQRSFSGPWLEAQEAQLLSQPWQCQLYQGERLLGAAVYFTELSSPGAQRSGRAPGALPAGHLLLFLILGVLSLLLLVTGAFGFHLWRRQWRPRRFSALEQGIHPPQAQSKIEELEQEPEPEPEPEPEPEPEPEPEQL
How it was run: as §2

[1] = In vivo toxicity analysis in MC38 tumor-bearing mice; parameters: species or system mouse
hPD-1/hPD-L1 = hPD-1/hPD-L1 (Homo sapiens, UniProt Q9NZQ7); experiment: Blocking assay of hPD-1/hPD-L1 interaction; type: binding; conditions: 100 μmol/L, n = 3, compared with OPBP-1(8–12)
[2] = tested on: MC38 tumors in C57BL/6 mice; experiment: MC38 tumor model, LFOP alone or combined with radiotherapy; type: in vivo, mouse
How it was run: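 In MC38 tumor-bearing C57BL/6 mice, tumors of about 100 mm3 receive local 20 Gy irradiation. Test peptide at 5.8 mg/kg is given starting the same day, with or without irradiation; saline and RT-alone groups are included. Tumor volume (½ × length × width × height) and body weight are recorded every two days for 14 days, and tumors are weighed at the end. n = 5.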

human LAG-3/FGL1 = biological target: T4, human LAG-3/FGL1 (Homo sapiens, UniProt P18627); experiment: Blocking assay of hLAG-3/hFGL1 interaction on CHO-K1-hLAG-3 cells; type: binding; conditions: 100 μmol/L, n = 3, compared with LFP-D1
T4 sequence (P18627 23-525): T3 sequence (P18627 23-525)
How it was run: as §1

[3] = tested on: H22 tumors in BALB/c mice; experiment: H22 tumor model; type: in vivo, mouse; conditions: daily for 14 days, LFP-D1 3 mg/kg, LFOP 5.8 mg/kg, n = 5
How it was run: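 H22 cells (2 × 10^6) are injected subcutaneously into the right flank of six-week-old female BALB/c mice. Dosing is daily once tumors reach about 50 mm3: 3 mg/kg, 2.5 mg/kg, both combined, or 5.8 mg/kg of the fused peptide (equimolar to 3 mg/kg). Tumor volume (½ × length × width × height) and body weight are recorded every two days over 14 days of treatment.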

[4] = LFP-D1 treatment vs normal saline, n = 5

Chain of hPD-1/hPD-L1 (Q9NZQ7 19-239 limits assumed): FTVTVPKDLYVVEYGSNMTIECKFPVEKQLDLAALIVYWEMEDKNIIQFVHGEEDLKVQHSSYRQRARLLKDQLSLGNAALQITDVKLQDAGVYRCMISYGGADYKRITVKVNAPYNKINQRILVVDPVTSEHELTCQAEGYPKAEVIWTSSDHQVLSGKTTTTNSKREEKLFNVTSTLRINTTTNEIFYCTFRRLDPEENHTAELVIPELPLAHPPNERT

| Molecule | IC50 (mouse LAG-3/FGL1) [µM] | Kd (mouse LAG-3-His protein) [µM] | Kd (Human LAG-3-His protein) [µM] | Liver index ([1]; LFP-D1 treatment vs normal saline, liver weight (mg) to body weight (g), n = 5) | ALT level in mice serum [1, 4] | AST level in mice serum [1, 4] | Blocking efficacy on hPD-1/hPD-L1 interaction (hPD-1/hPD-L1) | Tumor progression of MC38 tumors ([2]; LFOP 5.8 mg/kg alone, 14 days, n = 5) | Tumor growth of MC38 tumors ([2]; LFOP 5.8 mg/kg combined with RT (local 20 Gy), 14 days, n = 5) | Tregs after treatment ([2]; treatment with LFOP, data not shown) | Blocking efficacy on hLAG-3/hFGL1 interaction (human LAG-3/FGL1) | Tumor growth in H22 tumor model [3] | Histopathology of major organs (H&E staining) ([1]; heart, liver, spleen, lung, kidney after treatment with LFOP, RT or both) | Body weight of the mice among groups at ultimate time ([1]; normal saline, RT 20 Gy, LFOP 5.8 mg/kg, LFOP + RT, 14 days, n = 5) | ALT and AST levels in serum ([1]; normal saline, RT 20 Gy, LFOP 5.8 mg/kg, LFOP + RT, n = 5) |
| --- | --- | --- | --- | --- | --- | --- | --- | --- | --- | --- | --- | --- | --- | --- | --- |
| MHRPPST [LFP-6] | 47.2 ± 2.2 | 14.6 ± 3.3 | 16.1 ± 5.5 |  |  |  |  |  |  |  |  |  |  |  |  |
| CSCC[C@@H](N)C(=O)N[C@@H](Cc1c[nH]cn1)C(=O)N[C@@H](CCCNC(=N)N)C(=O)N1CCC[C@H]1C(=O)N1CCC[C@H]1C(=O)N[C@@H](CO)C(=O)N[C@@H](C(=O)O)[C@H](C)O [LFP-D1] (H-[dM]HRPPS[dT]-OH) | 17.5 ± 2.2 | 10.9 ± 3.3 | 15.7 ± 6.7 | no significant difference | no significant difference | no significant difference |  |  |  |  |  |  |  |  |  |
| CSCC[C@@H](N)C(=O)N[C@@H](Cc1c[nH]cn1)C(=O)N[C@@H](CCCNC(=N)N)C(=O)N1CCC[C@H]1C(=O)N1CCC[C@H]1C(=O)N[C@@H](CO)C(=O)N[C@@H](C(=O)NCC(=O)N[C@@H](CO)C(=O)N[C@H](CCCNC(=N)N)C(=O)N[C@@H](C(=O)N[C@H](Cc1ccc(O)cc1)C(=O)N[C@H](CO)C(=O)N[C@H](Cc1ccccc1)C(=O)O)C(C)C)[C@H](C)O [LFOP] (H-[dM]HRPPS[dT]GS[dR][dV][dY][dS][dF]-OH; N-terminus and C-terminus assumed) |  |  |  |  |  |  | in line with its parental peptide | slowed tumor progression | effectively controlled tumor growth even partial regression | decreased | in line with its parental peptide | significantly inhibited the tumor growth | no abnormalities | no significant differences | indiscriminate |
